Experiments:
Assay type in all cases: functional
[1] = tested on: Aspergillus flavus; experiment: Antifungal activity against Aspergillus flavus at 1 to 10 mg/mL after 3 to 4 days by agar well diffusion method
Method in brief: (§1)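 Fungi were grown on Sabouraud dextrose agar (glucose–peptone–agar 40:10:15) after single-spore purification. Wells (4 mm × 2 mm) were cut and their bottoms sealed with 0.8% soft agar, then loaded with DMSO solutions at 10 mg/mL. DMSO served as control and amphotericin B as reference. Plates incubated at 30 °C for 3–4 days. Inhibition zone diameter was measured three times by caliper and averaged.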

[2] = tested on: Candida albicans; experiment: Antifungal activity against Candida albicans at 1 to 10 mg/mL after 3 to 4 days by agar well diffusion method; method in brief: as §1
[3] = tested on: Candida albicans; experiment: Antifungal activity against Candida albicans after 3 to 4 days by agar well diffusion method
Method in brief: (§2)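 Agar well diffusion on Sabouraud dextrose agar (glucose–peptone–agar 40:10:15), with cultures purified by single-spore isolation. Wells (4 mm × 2 mm) were sealed at the bottom with 0.8% soft agar and loaded with DMSO solutions. DMSO served as control and amphotericin B as reference. Incubation was 30 °C for 3–4 days; each zone was measured three times by caliper and averaged.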

[4] = tested on: Staphylococcus aureus; experiment: Antibacterial activity against Staphylococcus aureus at 1 to 10 mg/mL after 24 hrs by agar well diffusion method
Method in brief: (§3)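 Agar well diffusion. Bacterial pellets from a 24 h culture (about 10⁴–10⁶ CFU/ml) were spread on nutrient agar (tryptone 1%, yeast extract 0.5%, NaCl 0.5%, agar 1%, pH 7.0). Wells received DMSO solutions at 10 mg/mL, with DMSO as control and tetracycline as reference. Plates ran 24 h at 37 °C. Each zone was measured three times by caliper and averaged; three runs per culture.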

[5] = tested on: Aspergillus flavus; experiment: Antifungal activity against Aspergillus flavus after 3 to 4 days by agar well diffusion method; method in brief: as §2
[6] = tested on: Pseudomonas aeruginosa; experiment: Antibacterial activity against Pseudomonas aeruginosa at 1 to 10 mg/mL after 24 hrs by agar well diffusion method; method in brief: as §3

SMILES	diameter of the inhibition zone (DIZ) [1] [mm]	diameter of the inhibition zone (DIZ) [2] [mm]	MIC [3] [µg/mL]	diameter of the inhibition zone (DIZ) [4] [mm]	MIC [5] [µg/mL]	diameter of the inhibition zone (DIZ) [6] [mm]
C[C@@H]1[C@H](O)[C@@H](C)/C=C/C=C/C=C/C=C/C=C/C=C/C=C/[C@H](O[C@@H]2O[C@H](C)[C@@H](O)[C@H](N)[C@@H]2O)C[C@@H]2O[C@](O)(C[C@@H](O)C[C@@H](O)[C@H](O)CC[C@@H](O)C[C@@H](O)CC(=O)O[C@H]1C)C[C@H](O)[C@H]2C(=O)O [AMPHOTERICIN B]	16	19				
COc1cc(C2c3c(nc[nH]c3=O)Oc3[nH]c(=S)[nH]c(=O)c32)cc(OC)c1OC (centres undefined)	0	11	< 50	15	< 50	13
CCOC(=O)C1=C(N)Sc2[nH]c(=S)[nH]c(=S)c2C1c1ccc(Cl)cc1 (centres undefined)	14	14	< 50	16	< 50	18
CCOC=C1C(=O)NC(=S)NC1=O	0	12		13		13
CN(C)[C@@H]1C(O)=C(C(N)=O)C(=O)[C@@]2(O)C(O)=C3C(=O)c4c(O)cccc4[C@@](C)(O)[C@H]3C[C@@H]12 [TETRACYCLINE]				26		28
NNC=C1C(=O)NC(=S)NC1=O	36	0		18		18
O=c1[nH]c(=S)nc2oc3cc(O)ccc3cc1-2	0	0	< 50	15	< 50	14
COc1cc(C2c3c(nc(N)c(C#N)c3N)Oc3[nH]c(=S)[nH]c(=O)c32)cc(OC)c1OC (centres undefined)	0	10	< 50	13	< 50	12
COc1cc(C2C(C#N)=C(NS(=O)(=O)c3ccccc3)Oc3[nH]c(=S)[nH]c(=O)c32)cc(OC)c1OC (centres undefined)	0	12	< 50	14	< 50	13
CCOC(=O)C1=C(N)Oc2[nH]c(=S)[nH]c(=O)c2C1c1ccc(Cl)cc1 (centres undefined)	0	13	< 50	16	< 50	19
COc1cc(C2C(C#N)=C(N)Oc3[nH]c(=S)[nH]c(=O)c32)cc(OC)c1OC (centres undefined)	0	10	< 50	13	< 50	13

From ChEMBL document CHEMBL1926503, “Efficient one-pot preparation of novel fused chromeno[2,3-d]pyrimidine and pyrano[2,3-d]pyrimidine derivatives” (2012)
